Assay results: ChEMBL document CHEMBL1145092, “Soft antimicrobial agents: synthesis and activity of labile environmentally friendly long chain quaternary ammonium compounds” (J Med Chem, 2003)

What was measured:
[1] = (§1) Half life (t1/2) was determined; type: functional
Method in brief: (§2)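 Hydrolytic stability: compound from a 0.1 mg/mL ethanol stock was spiked into 10 mM phosphate buffer, pH 6, and held at 60 °C (±0.2 °C). Periodic HPLC or LC-MS/MS analysis was run, and k_obs came from linear regression of peak integration (n = 3). Selected compounds were also tested in diluted (1:4) agar at 37 °C.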

Staphylococcus aureus [2] = assay: Minimum concentration required to inhibit Staphylococcus aureus ATCC 25923; type: functional
Method in brief: (§3)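 Broth doubling-dilution MIC in Mueller Hinton broth against ATCC quality-control strains, incubated 24 h at 37 °C in ambient air. Poorly water-soluble compounds were dissolved in minimal DMSO. Values are in µg/mL.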

Enterococcus faecalis [3] = assay: Minimum concentration required to inhibit Enterococcus faecalis ATCC 29212; type: functional; method in brief: as §3
Escherichia coli = assay: Minimum concentration required to inhibit Escherichia coli ATCC 25922; type: functional; method in brief: as §3
Pseudomonas aeruginosa = assay: Minimum concentration required to inhibit Pseudomonas aeruginosa ATCC 27853; type: functional; method in brief: as §3
Staphylococcus aureus [4] = assay: Tested for antibacterial activity against Staphylococcus aureus; type: functional
Enterococcus faecalis [5] = assay: Minimum concentration required to inhibit enterococcus faecalis ATCC 29212; type: functional; method in brief: as §3
[6] = as §1; type: ADME; method in brief: as §2
Human alphaherpesvirus 1 [7] = assay: Tested for antiviral activity against HSV-1 at a concentration of 25 ug/mL after 2 hr of treatment at 37 degrees C; type: functional, herpes simplex virus
Method in brief: (§4)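 HSV-1 strain MacIntyre stock (10^6.5–10^7.5 TCID50/100 µL) was mixed 1:1 with twofold compound dilutions made in RPMI-1640 with 2% FBS from a 1 mg/mL HBSS stock; concentrations are final. Mixtures were held 2 h at 37 °C, then diluted 10-fold to stop. Residual titer was measured on Vero monolayers by 10-fold dilutions in quadruplicate wells, scoring CPE daily for 5 days at 37 °C and 5% CO2. Titers were calculated by Reed–Muench as log10 TCID50/0.1 mL, mean of three, against a virus-plus-medium control.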

Human alphaherpesvirus 1 [8] = assay: Tested for antiviral activity against HSV-1 at a concentration of 6.25 ug/mL after 2 hr of treatment at 37 degrees C; type: functional, herpes simplex virus; method in brief: as §4
Human alphaherpesvirus 1 [9] = assay: Tested for antiviral activity against HSV-1 at a concentration of 100 ug/mL after 2 hr of treatment at 37 degrees C; type: functional, herpes simplex virus; method in brief: as §4
Human alphaherpesvirus 1 [10] = assay: Tested for antiviral activity against HSV-1 at a concentration of 12.5 ug/mL after 2 hr of treatment at 37 degrees C; type: functional, herpes simplex virus; method in brief: as §4
Human alphaherpesvirus 1 [11] = assay: Tested for antiviral activity against HSV-1 at a concentration of 50 ug/mL after 2 hr of treatment at 37 degrees C; type: functional, herpes simplex virus; method in brief: as §4

MIC (Staphylococcus aureus [2])	MIC (Enterococcus faecalis [3])	MIC (Escherichia coli)	MIC (Pseudomonas aeruginosa)	Log 1/MIC (Staphylococcus aureus [4])	MIC (Enterococcus faecalis [5])	Log t1/2 [6]	Compound	Log t1/2 [1]	MLC (Staphylococcus aureus [2])	MLC (Enterococcus faecalis [3])	MLC (Escherichia coli)	MLC (Pseudomonas aeruginosa)	Log TCID50 (Human alphaherpesvirus 1 [7])	Log TCID50 (Human alphaherpesvirus 1 [8])	Log TCID50 (Human alphaherpesvirus 1 [9])	Log TCID50 (Human alphaherpesvirus 1 [10])	Log TCID50 (Human alphaherpesvirus 1 [11])
50 µg/mL	10 µg/mL	100 µg/mL	3200 µg/mL	-1.51			CCCCCCCCCCCC(=O)OC[n+]1ccccc1.[Cl-]	0.31	50 µg/mL	200 µg/mL	400 µg/mL	3200 µg/mL					
1 µg/mL		32 µg/mL	250 µg/mL	0	8 µg/mL	1.1	CCCCCCCCCCCCCCCC(=O)OCC[n+]1ccccc1.[Br-]		1 µg/mL	8 µg/mL	32 µg/mL	1000 µg/mL					
1 µg/mL	8 µg/mL	500 µg/mL	250 µg/mL	0		0.9	CCCCCCCCCCCCCCCCCC(=O)OCC[n+]1ccccc1.[Br-]		2 µg/mL	8 µg/mL	500 µg/mL	250 µg/mL	2.9	6.9	1.3	6.1	1.63
2 µg/mL	4 µg/mL	125 µg/mL	500 µg/mL	-0.3		0.27	CCCCCCCCCCCC(=O)OCC[N+](CCCC)(CCCC)CCCC		8 µg/mL	16 µg/mL	125 µg/mL	1000 µg/mL	6.63	7	0.5	7	6
< 6.25 µg/mL	2 µg/mL	25 µg/mL	200 µg/mL	-0.9		0.33	CCCCCCCCCCCC(=O)OCC[n+]1ccccc1.[Br-]		50 µg/mL	100 µg/mL	100 µg/mL	200 µg/mL	6.73	7.03	1.63	6.8	6.73
2 µg/mL	8 µg/mL	64 µg/mL	250 µg/mL				CCCCCCCCCCCCCCCC(=O)OCC[N+](CC)(CC)CC.[Br-]		4 µg/mL	16 µg/mL	64 µg/mL	250 µg/mL	6.33		0.8	7	5.73
4 µg/mL	4 µg/mL	125 µg/mL	125 µg/mL	-0.6		0.92	CCCCCCCCCCCCNC(=O)C[n+]1ccccc1		4 µg/mL	8 µg/mL	125 µg/mL	125 µg/mL	5.4		1.5	6.57	1.5
500 µg/mL	> 2000 µg/mL	1000 µg/mL	> 2000 µg/mL	-2.69		0.62	CCCCCCCC(=O)OCC[n+]1ccccc1.[Br-]		500 µg/mL	>2000 µg/mL	1000 µg/mL	>2000 µg/mL					
< 0.25 µg/mL	1 µg/mL	250 µg/mL	500 µg/mL	0.6		2.36	CCCCCCCCCCCCCCCC(=O)OCCC[n+]1ccccc1		1 µg/mL	4 µg/mL	250 µg/mL	500 µg/mL					
16 µg/mL	32 µg/mL	16 µg/mL	250 µg/mL	-1.2		0.52	CCCCCCCCCCCC(=O)OCC[N+](CC)(CC)CC.[Br-]		16 µg/mL	32 µg/mL	125 µg/mL	250 µg/mL					
2 µg/mL	7.5 µg/mL	60 µg/mL	250 µg/mL				CCCCCCCCCCCCCCCC(=O)NCC[n+]1ccccc1.[Cl-]						2.9	6.47	0.8	6.07	0.9
4 µg/mL	4 µg/mL	125 µg/mL	250 µg/mL	-0.6		1.81	CCCCCCCCCCCC(=O)OCCC[n+]1ccccc1		4 µg/mL	16 µg/mL	125 µg/mL	250 µg/mL					
